Data on 17 compounds can be found in ChEMBL document CHEMBL1148371, “Sulfonyl-containing aldophosphamide analogues as novel anticancer prodrugs targeted against cyclophosphamide-resistant tumor cell lines” (J Med Chem, 2004).

The test system of data set [1] is P388. The data set can be described thus: In vivo antitumor activity against P388/0 (wild) leukemia in mice measured by increase in life span after 400 mg/kg compound administration. The class given is functional. Conditions: Mus musculus. Put shortly:
(§1)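 CD2F1 mice (24–26 g) were implanted ip with 10^6 P388/0 or P388/CPA leukemia cells on day 0. A single ip dose (100, 200 or 400 mg/kg) in saline or saline–Tween 80 was given on day 1; vehicle controls were included. Five mice were used per dose. Survival was followed for 33 days against untreated controls and reported as % increase in life span and number of long-term survivors.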

Data set [2] has as its system P388/CPA. The data set can be described thus: In vivo antitumor activity against P388/CPA leukemia in mice (resistant) measured by increase in life span after 100 mg/kg compound administration. The class given is functional. Conditions: Mus musculus. Put shortly: as §1
In data set [3] the test system is V79. The experiment in a line: In vitro cytotoxicity against V-79 chinese hamster lung fibroblasts (3 hr drug exposure time) by clonogenic assay. Conditions: Cricetulus griseus, V79, 3 h. The class given is functional, cell-based. Summed up: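 Subcloned V-79 cells in MEM with 10% heat-inactivated FBS were used. 500 log-phase cells per dish were seeded and left 12–15 h. Cells were exposed to drug or solvent for 3 h at 37 °C, rinsed with HBSS, and grown 5–6 days. Colonies were fixed with EtOH, stained with crystal violet and counted against solvent control. IC50 (50% loss of clonogenic survival) came from the semilog concentration–survival plot; three experiments.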

Data set [4] concerns P388/CPA. The data set can be described thus: In vivo antitumor activity against P388/CPA leukemia (resistant) in mice measured by increase in life span after 400 mg/kg compound administration. The class given is functional. To be noted: Mus musculus. Summed up:
as §1

Data set [5] can be described thus: Half life period in phosphate buffer (0.08 M). The class given is ADME. Put shortly:
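Prodrug was incubated in 0.08 M phosphate buffer pH 7.4 at 37 °C with shaking, mostly at 3–9 mM (0.8 or 0.3 mM for some). Incubation was stopped with 2.0 M acetate pH 5.0 plus EtOH. Parent compound was quantified by silica TLC (UV 254 nm or NBP stain) and densitometry against a zero-time control. kobs came from the ln(% remaining) versus time slope; t1/2 = 0.693/kobs.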

Data set [6] has as its system P388. The experiment in a line: In vivo antitumor activity against P388/0 (wild) leukemia in mice measured by increase in life span after 100 mg/kg compound administration. The class given is functional. Conditions: Mus musculus. Summed up:
as §1

The subject of data set [7] is P388/CPA. The data set can be described thus: In vivo antitumor activity against P388/CPA leukemia (resistant) in mice measured by increase in life span after 200 mg/kg compound administration. The class given is functional. To be noted: Mus musculus. Put shortly: as §1
Data set [8] in a line: Half life period in human plasma using phosphate buffer (0.08 M). The class given is ADME, cell-free.
In data set [9] the test system is P388. The data set can be described thus: In vivo antitumor activity against P388/0 (wild) leukemia in mice measured by increase in life span after 200 mg/kg compound administration. The class given is functional. To be noted: Mus musculus. Summed up: as §1
Data set [10] can be described thus: In vivo antitumor activity against P388/CPA leukemia (resistant) in mice measured by increase in life span after 400 mg/kg compound administration; Toxic. Conditions: mouse. The class given is toxicity, organism-based. Also on record: dose 400 mg/kg. Summed up:
as §1

Data set [11] can be described thus: In vivo antitumor activity against P388/0 (wild) leukemia in mice measured by increase in life span after 400 mg/kg compound administration; Toxic. The class given is toxicity, organism-based. Also on record: dose 400 mg/kg. To be noted: mouse. Put shortly:
as §1

Data set [12] concerns P388. The experiment in a line: Number of long-term (33-day) survival P388/0 (wild) leukemia mice (5) after 400 mg/kg compound administration. The class given is functional, Mus musculus. Summed up: as §1
Data set [13] in a line: Half life period in phosphate buffer (0.2 M). The class given is ADME.
The nature of data set [14]: In vivo antitumor activity against P388/0 (wild) leukemia in mice measured by increase in life span after 200 mg/kg compound administration; Toxic. On the set-up: dose 200 mg/kg. To be noted: mouse. The class given is toxicity, organism-based. Summed up:
as §1

pIC50: −log10 of the molar value.

In the case of `CS(=O)(=O)CC(OP(=O)(N(CCCl)CCCl)N(CCCl)CCCl)c1ccccc1` (stereo not given), the results for the ILS at 400 mg/kg in [1] and in data set [4] were 20% and 60%, respectively. For the same compound, the ILS at 100 mg/kg came to 4% in data set [2] and 10% in data set [6]. The compound further had a pIC50 in data set [3] of 4.82. The half-life in data set [5] was 1.8 h; in data set [8], 1 h. Also, the ILS at 200 mg/kg in data set [7] and in data set [9] was 20% each time.
For `Cc1ccc(SCCOP(N)(=O)N(CCCl)CCCl)cc1` (stereo not given), the pIC50 in data set [3] is 4.16.
Turning to `O=[N+]([O-])c1ccc(S(=O)(=O)CCOP(=O)(N(CCCl)CCCl)N(CCCl)CCCl)cc1`, the ILS result in data set [10] and in data set [11] was “Toxic” throughout. The results for the ILS at 100 mg/kg in data set [2] and in data set [6] were 84% and 100%, respectively. For the same compound, the pIC50 in [3] was 5.74. Moreover, the half-life was 0.69 h in [5] and 0.37 h in data set [8]. The figures for the ILS at 200 mg/kg in data set [7] and in [9] were 68% and 120%, respectively.
For `CSCCO`, the pIC50 in data set [3] was 4.16.
On the same count and under the same terms, the figure for `O=[N+]([O-])c1ccc(SCCO)cc1` is 4.16.
For `O=P(NCCCl)(NCCCl)OCCS(=O)(=O)c1ccccc1`, the ILS at 400 mg/kg came to 33% in data set [1] and 60% in data set [4]. Further, the values for the ILS at 100 mg/kg in data set [2] and in data set [6] were 20% and 33%, respectively. In data set [3], the pIC50 was 4.86. Besides, the half-life in data set [5] is 6.4 h; in data set [8], 2.6 h. For the same compound, the increase in life span (ILS) at 200 mg/kg in [7] came to 28%; in data set [9] it was 33%.
Take `O=[N+]([O-])c1ccc(S(=O)(=O)CCOP(=O)(NCCCl)NCCCl)cc1`: the ILS result in data set [10] and in [11] was “Toxic” throughout. The ILS at 100 mg/kg in [2] is 60%; in [6], 71%. Further, in [3], the pIC50 was 5.68. Besides, the half-life in data set [5] is 0.08 h; in data set [8], under 0.01 h. Besides, the figures for the ILS at 200 mg/kg in data set [7] and in [9] were 92% and 138%, respectively.
As to `CSCCOP(=O)(N(CCCl)CCCl)N(CCCl)CCCl`, the pIC50 in data set [3] was 4.16.
For `Cc1ccc(S(=O)(=O)CCOP(=O)(NCCCl)NCCCl)cc1`, the ILS at 400 mg/kg in [1] amounted to 23%; in data set [4] it was 36%. For the same compound, the ILS at 100 mg/kg in data set [2] turned out to be 4%; in data set [6] it was 23%. In [3], the pIC50 is 5.02. For the same compound, the values for the half-life in data set [5] and in data set [8] were 12.1 h and 4.4 h, respectively. Also, the figures for the ILS at 200 mg/kg in data set [7] and in data set [9] were 12% and 14%, respectively.
In the case of `CSCC(OP(=O)(N(CCCl)CCCl)N(CCCl)CCCl)c1ccccc1` (stereo not given), the pIC50 in [3] is 4.16.
With `Cc1ccc(S(=O)(=O)CCOP(N)(=O)N(CCCl)CCCl)cc1` (stereo not given), the ILS at 400 mg/kg in data set [1] worked out at 90%; in data set [4], 44%. The figures for the ILS at 100 mg/kg in data set [2] and in data set [6] were 28% and 20%, respectively. In data set [3], this compound had a pIC50 of 4.94. Further, the half-life in [5] is 12.8 h; in [8], 4.8 h. For the same compound, the figures for the ILS at 200 mg/kg in data set [7] and in [9] were 28% and 50%, respectively.
Turning to `Cc1ccc(SCCO)cc1`, the pIC50 in [3] was 4.16.
Turning to `CS(=O)(=O)CCOP(=O)(N(CCCl)CCCl)N(CCCl)CCCl`, the ILS at 400 mg/kg was determined as 30% in [1] and 60% in data set [4]. Besides, the ILS at 100 mg/kg in data set [2] came out at 12%; in data set [6] it was 10%. Further, the pIC50 in [3] is 4.62. For the same compound, the half-life in data set [5] was 7.2 h; in [8], 1.6 h. The ILS at 200 mg/kg in [7] worked out at 28%; in [9], 10%.
Turning to `CS(=O)(=O)CCOP(=O)(NCCCl)NCCCl`, the results for the ILS at 400 mg/kg in [1] and in data set [4] were 100% and 108%, respectively. Also, the values for the ILS at 100 mg/kg in data set [2] and in data set [6] were 20% and 33%, respectively. Besides, in [3], the pIC50 is 4.17. Besides, the half-life in data set [5] is 6.4 h; in data set [8] it was 2.2 h. The Number in data set [12] came out at 1. The ILS at 200 mg/kg in [7] was 84%; in data set [9] it was 52%.
In data set [13], `O=P(O)(NCCCl)NCCCl` [PALIFOSFAMIDE] showed a half-life of 1 h. In [3], the pIC50 was 4.22. The ILS at 100 mg/kg in [6] is 92%. Moreover, in data set [14], the ILS result is listed as “Toxic”.
Take `CSCCOc1ccc([N+](=O)[O-])c([N+](=O)[O-])c1`: in data set [3], the pIC50 was 4.16.
Still for that read-out and setting: the same measure for `CS(=O)(=O)CCOc1ccc([N+](=O)[O-])c([N+](=O)[O-])c1`: 4.16.

As a reminder, the ILS is how much longer treated animals lived than controls. What is called pIC50 is −log10 of the IC50, conventionally taken in molar units. Higher therefore signals a low IC50. Broadly, the half-life is how long it takes for the measured level to halve. A higher half-life goes with slow decline.
